pIC50, pKi: −log10 of the molar value.
Molecular target: Glutamate NMDA receptor
Assay: Inhibition of strychnine-insensitive [3H]glycine binding to the N-methyl-D-aspartate glutamate receptor of synaptic plasma membranes(SPM) prepared from rat forebrain
Type: cell-free
In short: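 Rat forebrain synaptic plasma membranes (male Sprague-Dawley, 30–45 days old), Triton X-100-washed; 0.2–0.4 mg incubated with 10 nM [3H]glycine and a range of compound concentrations in triplicate, in 50 mM Tris/acetate pH 7.4, for 10 min at 2 °C. Bound ligand separated by centrifugation (12000g, 15 min, 4 °C) or GF/B filtration, then scintillation counted. Nonspecific binding set with 100 μM glycine. Ki derived by logit-log analysis.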

| pKi | Structure (SMILES) |
| --- | --- |
| < 4.52 | O=C(O)Cc1c(C(=O)O)[nH]c2c(Cl)cccc12 |
| 4.96 | O=C(O)Cc1c(C(=O)O)[nH]c2ccc(Cl)cc12 |
| < 4.52 | CN(C)C(=O)Cc1c(C(=O)O)[nH]c2cc(Cl)ccc12 |
| < 4.00 | O=C(O)CCCc1c(C(=O)O)[nH]c2ccccc12 |
| 5.79 | O=C(O)Cc1c(C(=O)O)[nH]c2cc(Cl)ccc12 |
| < 4.00 | O=C(O)CCCCc1c(C(=O)O)[nH]c2ccccc12 |
| < 4.00 | O=C(O)c1[nH]c2ccccc2c1CO |
| 5.17 | CCCOC(=O)Cc1c(C(=O)O)[nH]c2cc(Cl)ccc12 |
| < 4.00 | O=C(O)CCc1c(C(=O)O)[nH]c2ccccc12 |
| < 4.52 | O=C(O)c1[nH]c2ccccc2c1CCO |
| 6.17 | CCOC(=O)Cc1c(C(=O)O)[nH]c2cc(Cl)ccc12 |
| 5.41 | CC(C)OC(=O)Cc1c(C(=O)O)[nH]c2cc(Cl)ccc12 |
| 5.93 | NC(=O)Cc1c(C(=O)O)[nH]c2cc(Cl)ccc12 |
| 4.85 | O=C(O)Cc1c(C(=O)O)[nH]c2ccc(F)cc12 |
| 4.53 | CC(=O)Cc1c(C(=O)O)[nH]c2ccccc12 |
| < 4.00 | CCC(C(=O)O)c1c(C(=O)O)[nH]c2ccccc12 (stereo not given) |
| 4.53 | O=C(O)Cc1c(C(=O)O)[nH]c2ccc(Br)cc12 |
| 6.33 | CCCNC(=O)Cc1c(C(=O)O)[nH]c2cc(Cl)ccc12 |
| < 4.00 | Cn1c(C(=O)O)c(CC(=O)O)c2ccccc21 |

Second part, the compound before the results:

| Structure (SMILES) | pKi |
| --- | --- |
| O=C(O)Cc1c(C(=O)O)oc2ccccc12 | < 4.00 |
| O=C(O)c1cc2c(O)cccc2[nH]1 | < 4.52 |
| O=C(O)Cc1cc2ccccc2nc1C(=O)O | < 4.00 |
| O=C(O)c1cc2cc(Cl)ccc2[nH]1 [5-CHLOROINDOLE-2-CARBOXYLIC ACID] | < 4.00 |
| CCOCCc1c(C(=O)O)[nH]c2cc(Cl)ccc12 | 5.08 |
| O=C(O)c1cc2c(OCc3ccccc3)cccc2[nH]1 | < 4.52 |
| CCOC(=O)Cc1c(CO)[nH]c2cc(Cl)ccc12 | < 4.52 |
| CN(C)CCNC(=O)Cc1c(C(=O)NCCN(C)C)[nH]c2cc(Cl)ccc12 | < 4.52 |
| Cc1cc2c(CC(=O)O)c(C(=O)O)[nH]c2cc1Cl | < 4.52 |
| O=C(O)c1cc2cc(Br)ccc2[nH]1 | < 4.00 |
| O=C(O)CC1c2ccccc2OC1C(=O)O (stereo not given) | < 4.52 |
| CCOC(=O)Cc1c(C=O)[nH]c2cc(Cl)ccc12 | < 4.52 |
| O=C(Cc1c(C(=O)O)[nH]c2cc(Cl)ccc12)NCCO | 4.99 |
| CCOC(=O)Cc1c(C(=O)OCCCN(C)C)[nH]c2cc(Cl)ccc12 | < 4.00 |
| O=C(O)c1[nH]c2cc(Cl)ccc2c1O | < 4.00 |
| CN(C)CCCNC(=O)Cc1c(C(=O)O)[nH]c2cc(Cl)ccc12 | < 4.52 |
| O=C(Cc1c(C(=O)O)[nH]c2cc(Cl)ccc12)NCCc1ccccc1 | 6.20 |
| Cc1ccc2[nH]c(C(=O)O)cc2c1 | < 4.00 |
| COc1ccc2[nH]c(C(=O)O)cc2c1 | < 4.00 |
| O=C(O)c1cc2c(C(=O)O)cccc2[nH]1 | < 4.00 |
| O=C(O)C1Cc2ccccc2N1 (stereo not given) | < 4.52 |
| O=C(O)Cc1c(CO)[nH]c2cc(Cl)ccc12 | < 4.52 |
| O=C(O)c1cc2cc(F)ccc2[nH]1 [5-FLUOROINDOLE-2-CARBOXYLIC ACID] | 4.04 |
| O=C(O)c1cc2ccccc2[nH]1 [INDOLE-2-CARBOXYLIC ACID] | < 4.00 |
| O=C1Cc2c([nH]c3cc(Cl)ccc23)C(=O)O1 | 4.12 |

Molecular target: Glutamate NMDA receptor
Assay: Inhibition of strychnine-insensitive [3H]MK-801 binding to the N-methyl-D-aspartate glutamate receptor of synaptic plasma membranes(SPM) prepared from rat forebrain
Type: cell-free
In short: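 Membranes treated with 0.04% v/v Triton X-100 and washed extensively in 50 mM Tris acetate pH 7.4. SPM (0.2–0.4 mg) incubated with 5 nM [3H]MK-801, 10 nM L-glutamate and test compound in the same buffer for 30 min at 25 °C. Samples filtered on 0.05% polyethylenimine-treated GF/B filters and washed four times with cold buffer. Filters scintillation counted; nonspecific binding set with 60 μM MK-801.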

| pIC50 | Structure (SMILES) |
| --- | --- |
| 5.17 | O=C(O)Cc1c(C(=O)O)[nH]c2cc(Cl)ccc12 |

From ChEMBL document CHEMBL1125656, “Novel indole-2-carboxylates as ligands for the strychnine-insensitive N-methyl-D-aspartate-linked glycine receptor” (J Med Chem, 1991)
